According to ChEMBL document CHEMBL5365541, “Designing peptide amphiphiles as novel antibacterials and antibiotic adjuvants against gram-negative bacteria” (Bioorg Med Chem, 2023):
In brackets after ≈: the same amount, converted by molar mass. Starred links: 1 amine or outer side, 2 acyl side, 3 side chain; linkers in the order of their positions; H or OH if unused. Non-standard residues stand in square brackets, D forms with d. Residues, ends and D or L forms follow the SMILES beside them. ξ: configuration not given here. X3 = CCCCCCCCCCCCCCCCCCN([C@@H](Cc1c[nH]cn1)C(=O)[*:2])[*:1]; X5 = CCCCCCCCCCCCCCCCCCN([C@@H](CCCNC(=N)N)C(=O)[*:2])[*:1]; ξDap = NCC(N)C(=O)O

Tests used:
[1] = tested on: Staphylococcus aureus; assay: Ratio of MIC for methicillin-resistant Staphylococcus aureus JE2 at pH 5.5 to MIC for methicillin-resistant Staphylococcus aureus JE2 at pH 7.0
[2] = tested on: Escherichia coli; assay: Antibacterial activity against Escherichia coli K12 incubated for 20 to 24 hrs by broth microdilution method; format: functional; settings: time 20-24 hrs
Method in brief: (§1)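 Broth microdilution: colonies suspended directly to 1.5×10^8 CFU/mL (0.5 McFarland), then diluted in Mueller–Hinton broth to ~10^5 CFU/mL final. PA stock 1 mg/mL in water, pH 7, serially diluted in MHB. Plates incubated 20–24 h at 37 °C. MIC = lowest concentration inhibiting growth, read as OD600 with optional 1% TTC staining. Triplicate.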

[3] = tested on: HT-29; assay: Cytotoxicity against human HT-29 cells assessed as reduction in cell viability at 500 ug/ml incubated for 24 hrs at pH 6.5 by MTT assay; format: toxicity, cell-based; settings: ht-29, pH 6.5, 24 h, dose 500 µg/ml
Method in brief: (§2)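 HT-29 cells in McCoy's 5a with 10% FBS were seeded at 15,000 cells/well and grown 24 h at 37 °C, 10% CO2. Medium then changed to pH 7.4 or pH 6.5 (20 mM MOPS, acidified with HCl). Peptide added in 2-fold dilutions, 7.8–500 µg/mL, for 24 h. Wells washed and given fresh pH 7.4 medium. MTT (12 mM, 10 µL) added for 4 h, then SDS-HCl for 4 h; A570 read.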

[4] = tested on: Escherichia coli; assay: Ratio of MIC for Escherichia coli K12 at pH 5.5 to MIC for Escherichia coli K12 at pH 7.0
[5] = Self assembly property of the compound assessed as zeta potential at 250 ug/mL at pH 7 measured after 2 hrs; format: physicochemical; settings: pH 7, 2 h, dose 250 µg/ml
Method in brief: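 Peptide self-assembled at 1 mg/mL, pH 7, annealed 2 h at 80 °C, and aged overnight. Diluted to 250 µg/mL in water; zeta potential measured at 25 °C.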

[6] = tested on: Acinetobacter baumannii; assay: Antibacterial activity against Acinetobacter baumannii incubated for 20 to 24 hrs by broth microdilution method; format: functional; settings: time 20-24 hrs
Method in brief: as §1

[7] = Cytotoxicity against human HT-29 cells assessed as inhibition of cell growth incubated for 24 hrs at pH 6.5 by MTT assay; format: toxicity, cell-based; settings: HT-29 cells, pH 6.5
Method in brief: as §2

[8] = Self assembly property of the compound assessed as formation of micelles at 1 mg/ml incubated overnight by transmission electron microscopy; format: physicochemical
Method in brief: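 Samples were dissolved at 2 mM in water, pH 7, and left at room temperature overnight. Applied to copper grids for 5 min, blotted, and negatively stained with NanoVan for 30 s. Imaged by TEM at 120 kV.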

[9] = tested on: Staphylococcus aureus; assay: Antibacterial activity against methicillin-resistant Staphylococcus aureus JE2 incubated for 20 to 24 hrs by broth microdilution method; format: functional; settings: time 20-24 hrs
Method in brief: (§3)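 Broth microdilution in MHB: direct colony suspension at 0.5 McFarland diluted to ~10^5 CFU/mL final; peptide stock 1 mg/mL in water at pH 7, serially diluted. Incubated 20-24 h at 37 °C; MIC taken as the lowest concentration inhibiting growth (OD 600 nm, 1% TTC stain); triplicate; vancomycin and gentamicin as positive controls.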

[10] = Cytotoxicity against human HT-29 cells assessed as inhibition of cell growth incubated for 24 hrs at pH 7.4 by MTT assay; format: toxicity, cell-based; settings: HT-29 cells, pH 7.4
Method in brief: as §2

[11] = tested on: HT-29; assay: Cytotoxicity against human HT-29 cells assessed as loss of cell viability at 125 ug/ml incubated for 24 hrs at pH 7.4 by MTT assay; format: toxicity, cell-based; settings: ht-29, pH 7.4, 24 h, at 125 µg/mL
Method in brief: as §2

[12] = Cytotoxicity against human HT-29 cells assessed as viable cells at 250 ug/ml incubated for 24 hrs at pH 7.4 by MTT assay; format: toxicity, cell-based; settings: at 250 µg/mL, read-out: Activity
Method in brief: as §2

[13] = tested on: Staphylococcus aureus; assay: Antibacterial activity against methicillin-resistant Staphylococcus aureus 13C incubated for 20 to 24 hrs by broth microdilution method; format: functional; settings: time 20-24 hrs
Method in brief: as §3

[14] = Retention time of the compound by RP-HPLC analysis; format: physicochemical
Method in brief: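 Reverse-phase HPLC, linear gradient 0–100% acetonitrile in water with 0.1% TFA over 20 min; retention time recorded.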

[15] = tested on: Staphylococcus aureus; assay: Antibacterial activity against Methicillin-resistant Staphylococcus aureus JE2 infected in Galleria mellonella assessed as survival at 50 mg/kg measured after 4 days relative to control; format: functional; settings: JE2, 96 h, time 4 day
Method in brief: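 G. mellonella larvae injected with 10 µL MRSA JE2 at a pre-set infective dose (60-80% lethality within 48 h, not 100% within 24 h) into last left proleg; after 2 h, 10 µL peptide or antibiotic injected into last right proleg; larvae held at 37 °C, mortality recorded daily for 4 days; untreated infected and PBS-only larvae as controls.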

Structure (SMILES) | Ratio [1] | MIC [2] | Activity [3] | Ratio [4] | Activity [5] | MIC [6] | IC50 at 24 h [7] | Activity [8] | MIC [9] | IC50 at 24 h [10] | Activity [11] | viability at 24 h, 250 ug/ml [12] | MIC [13] | Retention_time [14] | survival at 50 mg/kg [15]
CCCCCCCCCCCCCCCCCCN[C@@H](Cc1c[nH]cn1)C(=O)N[C@@H](Cc1c[nH]cn1)C(=O)NC(CN)C(=O)NC(CN)C(=O)NC(CN)C(=O)O (some centres undefined) (H-[X3]H[ξDap][ξDap][ξDap]-OH) | > 1 | 64 µg/mL (≈ 79.7 µM) | Non-Toxic | > 1 | 30.4 mV | 64 µg/mL (≈ 79.7 µM) | 72.3 µg/mL (≈ 90 µM) | Active | 64 µg/mL (≈ 79.7 µM) | 126 µg/mL (≈ 157 µM) | 100% | 0% | 32 µg/mL (≈ 39.8 µM) | 14.4 min | 
CCCCCCCCCCCCCCCCCCN[C@@H](CCCNC(=N)N)C(=O)N[C@@H](CCCNC(=N)N)C(=O)NC(CN)C(=O)NC(CN)C(=O)NC(CN)C(=O)O (some centres undefined) (H-[X5]R[ξDap][ξDap][ξDap]-OH) | > 1 | 32 µg/mL (≈ 38 µM) |  | > 1 | 30.1 mV | 32 µg/mL (≈ 38 µM) | 81.7 µg/mL (≈ 97.1 µM) | Active | 32 µg/mL (≈ 38 µM) | 117 µg/mL (≈ 139 µM) |  |  | 16 µg/mL (≈ 19 µM) | 14.6 min | 
CO[C@H]1/C=C/O[C@@]2(C)Oc3c(C)c(O)c4c(O)c(c(/C=N/N5CCN(C)CC5)c(O)c4c3C2=O)NC(=O)/C(C)=C\C=C\[C@H](C)[C@H](O)[C@@H](C)[C@@H](O)[C@@H](C)[C@H](OC(C)=O)[C@@H]1C [RIFAMPIN] |  | 8 µg/mL (≈ 9.72 µM) |  |  |  | 8 µg/mL (≈ 9.72 µM) |  |  |  |  |  |  |  |  | 
CN[C@H](CC(C)C)C(=O)N[C@H]1C(=O)N[C@@H](CC(N)=O)C(=O)N[C@H]2C(=O)N[C@H]3C(=O)N[C@H](C(=O)N[C@H](C(=O)O)c4cc(O)cc(O)c4-c4cc3ccc4O)[C@H](O)c3ccc(c(Cl)c3)Oc3cc2cc(c3O[C@@H]2O[C@H](CO)[C@@H](O)[C@H](O)[C@H]2O[C@H]2C[C@](C)(N)[C@H](O)[C@H](C)O2)Oc2ccc(cc2Cl)[C@H]1O [VANCOMYCIN] |  | 128 µg/mL (≈ 88.3 µM) |  |  |  |  |  |  |  |  |  |  |  |  | 30%
